Experimental data reported in ChEMBL document CHEMBL4819071, “Design, synthesis and in-vitro evaluation of fluorinated triazoles as multi-target directed ligands for Alzheimer disease” (Bioorg Med Chem Lett, 2021).
Values belong to the compound of their own block, whether it stands above or below them. Activity calls are given as the source filed them. The rule behind the calls is not given here.

Tests used:
[1] = target: T1, Amyloid-beta precursor protein (Homo sapiens, UniProt P05067); assay: Inhibition of amyloid beta (1 to 42 ) (unknown origin) self aggregation at 40 uM after 24 hrs by thioflavin-T fluorescence method
How it was run: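 Aβ42 (10 µM) incubated with compound (40 µM) for 24 h at 37 °C. Fibril formation quantified by Thioflavin T and given as percent of Aβ42 left to fibrillate alone. n = 3, Dunnett test.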

[2] = target: T1, Amyloid-beta precursor protein; assay: Inhibition of amyloid beta (1 to 42 ) (unknown origin) self aggregation at 40 uM measured after 24 hrs in presence of copper ion by thioflavin-T fluorescence method
How it was run: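 Aβ42 (10 µM) incubated with Cu2+ (10 µM) and compound for 24 h at 37 °C with shaking at 180 rpm. Percent fibril formation determined by Thioflavin T. Compared against Aβ42 alone and Aβ42 + Cu2+ by Dunnett test. n = 3.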

[3] = (§1) Cytotoxicity against rat PC-12 cells assessed as cell viability at 40 uM measured after 24 hrs by Alamar blue assay relative to control; format: cell-based; details: PC-12 cells, read-out: Activity
How it was run: (§2)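 PC-12 neuronal cells incubated 24 h with compound at 40 µM. Viability read with Alamar Blue and expressed as percent of untreated cells.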

[4] = Metal chelating activity assessed as Cu2+-compound complex formation at compound:Cu2+ concentration ratio of 1:1 to 1:6 incubated for 30 mins by UV-visible spectrophotometry
How it was run: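 Compound titrated with Cu2+ at compound:Cu ratios 1:1 to 1:6 in HEPES buffer at room temperature. UV–vis spectra recorded over about 240–320 nm. Absorbance plotted against ratio and fitted linearly.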

PC-12 [5] = assay: Anti-inflammatory activity in rat PC-12 cells assessed as decrease in LPS-stimulated ROS accumulation at 40 uM measured after 24 hrs by DCFH-DA staining based FACS […] assay; format: functional, cell-based
How it was run: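 PC-12 cells inflamed with LPS (10 µg/mL), then treated with compound at 40 µM for 24 h. ROS measured by DCFDA flow cytometry. Cells gated on FSC/SSC, singlets selected (FSC area vs height), and dead cells excluded by propidium iodide. The percentage of DCFDA ROS-high live cells was taken from the FL1 vs FSC dot plot quadrant. n = 3.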

[6] = Metal chelating activity assessed as Fe3+-compound complex formation by measuring hyperchromic shift at 50 uM incubated for 30 mins by UV-visible spectrophotometry
[7] = Metal chelating activity assessed as Fe3+-compound complex formation at compound:Fe3+ concentration ratio of 1:1 to 1:5 incubated for 30 mins by UV-visible spectrophotometry
How it was run: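 Compound combined with Fe3+ at compound:Fe ratios 1:1, 1:3 and 1:5 in HEPES buffer at room temperature. UV–vis spectra recorded over about 250–350 nm.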

[8] = Metal chelating activity assessed as Zn2+-compound complex formation at incremental dose of compound incubated for 30 mins by UV-visible spectrophotometry
[9] = Metal chelating activity assessed as Zn2+-compound complex formation by measuring hyperchromic shift at 50 uM incubated for 30 mins by UV-visible spectrophotometry
[10] = Metal chelating activity assessed as Cu2+-compound complex formation by measuring hyperchromic shift at 50 uM incubated for 30 mins by UV-visible spectrophotometry
[11] = target: T1, Amyloid-beta precursor protein; assay: Inhibition of amyloid beta (1 to 42 ) (unknown origin) self aggregation measured after 24 hrs by thioflavin-T fluorescence method
PC-12 [12] = assay: as §1; format: cell-based; details: pc-12, 24 h, 40 µM; how it was run: as §2

T1 sequence (P05067 whole entry): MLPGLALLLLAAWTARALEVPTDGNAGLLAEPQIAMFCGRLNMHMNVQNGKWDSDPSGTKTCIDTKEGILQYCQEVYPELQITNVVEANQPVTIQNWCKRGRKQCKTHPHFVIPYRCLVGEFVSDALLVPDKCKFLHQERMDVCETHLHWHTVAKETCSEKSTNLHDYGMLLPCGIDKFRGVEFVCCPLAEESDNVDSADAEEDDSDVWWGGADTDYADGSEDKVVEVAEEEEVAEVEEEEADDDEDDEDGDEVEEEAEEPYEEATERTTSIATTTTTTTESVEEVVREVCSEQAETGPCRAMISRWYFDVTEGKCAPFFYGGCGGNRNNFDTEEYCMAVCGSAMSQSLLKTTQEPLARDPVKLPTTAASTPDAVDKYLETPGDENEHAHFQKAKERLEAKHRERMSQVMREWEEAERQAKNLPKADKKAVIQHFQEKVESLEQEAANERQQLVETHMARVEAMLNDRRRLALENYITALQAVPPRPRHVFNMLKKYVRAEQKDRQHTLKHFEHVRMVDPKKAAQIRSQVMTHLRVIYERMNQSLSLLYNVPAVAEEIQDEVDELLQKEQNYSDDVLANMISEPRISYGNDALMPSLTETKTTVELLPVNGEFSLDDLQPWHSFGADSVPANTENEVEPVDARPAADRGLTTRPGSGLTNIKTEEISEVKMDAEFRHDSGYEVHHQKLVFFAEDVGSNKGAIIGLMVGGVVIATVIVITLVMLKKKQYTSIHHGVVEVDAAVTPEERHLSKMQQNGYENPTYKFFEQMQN

SMILES: COc1ccc(-n2cc(CNc3ccc(C(O)(C(F)(F)F)C(F)(F)F)cc3)nn2)cc1OC
inhibition [1]: Active | inhibition [2]: < 50% | viability at 24 h, 40 µM [3]: > 60%

SMILES: O=C(Nc1ccccc1)c1cn(-c2ccc(C(O)(C(F)(F)F)C(F)(F)F)cc2)nn1
inhibition [1]: inactive | viability at 24 h, 40 µM [3]: > 60%

SMILES: Cc1ccc(-n2cc(CNc3ccc(C(O)(C(F)(F)F)C(F)(F)F)cc3)nn2)cc1C
inhibition [1]: inactive | viability at 24 h, 40 µM [3]: > 60%

SMILES: OC(c1ccc(NCc2cn(-c3ccccc3)nn2)cc1)(C(F)(F)F)C(F)(F)F
Activity (PC-12 [12]): Toxic

SMILES: O=C(Nc1ccc(C(O)(C(F)(F)F)C(F)(F)F)cc1)c1cn(-c2ccccc2)nn1
Activity (PC-12 [12]): Toxic

Now from value to compound, other results behind:

inhibition [1]: Active | inhibition [2]: < 50% | Activity [4]: Active | Activity [6]: Active | Activity [7]: Active | Activity [8]: Active | Activity [9]: Active | Activity [10]: Active | IC50 [11]: 4.6 µM
SMILES: Cc1ccc(-n2cc(C(=O)Nc3ccc(C(O)(C(F)(F)F)C(F)(F)F)cc3)nn2)cc1C
Activity (PC-12 [5]): Active | viability at 24 h, 40 µM [3]: > 60%

inhibition [1]: Active
SMILES: Cc1ccc(NC(=O)c2cn(-c3ccc(C(O)(C(F)(F)F)C(F)(F)F)cc3)nn2)cc1C
viability at 24 h, 40 µM [3]: > 60%
